Legend:
Rattus norvegicus [1] = assay: Diuretic effect was determined after peroral administration at a dose of 10 mg/kg in rats; assay type: functional, Urine; settings: route oral
Outline: (§1)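 Male Sprague Dawley rats (250–350 g) fasted 16–20 h, some also without water for 16–20 h. Compound or vehicle given orally. Spontaneously voided urine collected over 4 h in metabolic cages and reported as mL/4 h; n = 3, mean ± SEM.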

Vasopressin V1 receptor [2] = molecular target: Vasopressin V1 receptor (Rattus norvegicus, UniProt P48974+P30560); assay: Inhibitory activity against arginine vasopressin V1 receptor using [3H]AVP as radioligand in rat liver
Outline: (§2)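 Competition binding on plasma membrane preparations, with [3H]AVP (80 Ci/mmol, 1–2 nM) and graded test compound, in 100 mM Tris-HCl pH 7.5, 5 mM MgCl2, 1 mM EDTA, 0.1% BSA, ≤1% final DMSO. Incubated 20 min at 37 °C, stopped with ice-cold Tris pH 8.0, filtered on GF/B. Nonspecific binding: 1 μM AVP. IC50 by regression of displacement curves; n = 3, mean ± SEM.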

Vasopressin V1 receptor [3] = molecular target: Vasopressin V1 receptor (Homo sapiens, UniProt P37288+P47901); assay: Inhibitory activity against arginine vasopressin V1 receptor using [3H]AVP as radioligand in human platelet; outline: as §2
Vasopressin V2 receptor [4] = molecular target: Vasopressin V2 receptor (Homo sapiens, UniProt P30518); assay: Inhibitory activity against human recombinant arginine vasopressin V2 receptor using [3H]AVP as radioligand in CHO cells; assay type: cell-based; outline: as §2
Vasopressin V2 receptor [5] = molecular target: Vasopressin V2 receptor (Rattus norvegicus, UniProt Q00788); assay: Inhibitory activity against arginine vasopressin V2 receptor using [3H]AVP as radioligand in rat […] medulla; assay type: tissue-based; outline: as §2
Rattus norvegicus [6] = assay: Antagonistic effect against AVP-induced hypertension in rats after intravenous administration; assay type: functional; settings: read-out: ID50 (the source's name)
Outline: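 Male Sprague Dawley rats (250–350 g) under urethane anaesthesia (1.3 g/kg ip), with femoral artery and vein catheters, held at 37 °C. Compound or vehicle given iv (1 mL/kg) 2 min before AVP 30 mU/kg iv. ID50 is the dose inhibiting the maximal pressor response by 50%; n = 3, mean ± SEM.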

Rattus norvegicus [7] = assay: Diuretic effect was determined after peroral administration at a dose of 30 mg/kg in rats; assay type: functional, Urine; settings: route oral; outline: as §1

Sequence of Vasopressin V2 receptor (Homo sapiens, UniProt P30518) (P30518 whole entry): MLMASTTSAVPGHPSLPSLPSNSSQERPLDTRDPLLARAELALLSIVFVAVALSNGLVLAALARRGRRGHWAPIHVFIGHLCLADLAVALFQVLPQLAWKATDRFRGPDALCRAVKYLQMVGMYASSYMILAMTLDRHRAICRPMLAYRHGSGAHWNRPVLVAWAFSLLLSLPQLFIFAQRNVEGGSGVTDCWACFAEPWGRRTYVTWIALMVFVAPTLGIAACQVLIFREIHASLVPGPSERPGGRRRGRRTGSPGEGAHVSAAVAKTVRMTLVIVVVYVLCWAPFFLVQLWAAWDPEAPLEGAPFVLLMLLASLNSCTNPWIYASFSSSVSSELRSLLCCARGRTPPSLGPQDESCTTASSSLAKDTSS
Sequence of Vasopressin V2 receptor (Rattus norvegicus, UniProt Q00788) (Q00788 whole entry): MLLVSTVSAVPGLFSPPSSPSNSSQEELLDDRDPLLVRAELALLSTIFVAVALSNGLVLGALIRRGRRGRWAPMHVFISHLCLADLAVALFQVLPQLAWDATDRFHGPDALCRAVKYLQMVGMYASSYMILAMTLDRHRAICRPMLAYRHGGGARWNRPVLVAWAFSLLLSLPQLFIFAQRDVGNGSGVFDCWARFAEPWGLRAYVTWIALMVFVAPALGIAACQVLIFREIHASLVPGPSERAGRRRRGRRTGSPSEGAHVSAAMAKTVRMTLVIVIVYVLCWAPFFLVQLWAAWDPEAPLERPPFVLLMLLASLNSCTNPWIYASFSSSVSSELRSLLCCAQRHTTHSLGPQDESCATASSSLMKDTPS

Compound | IC50 (Vasopressin V1 receptor [2]) [nM] | IC50 (Vasopressin V1 receptor [3]) [nM] | IC50 (Vasopressin V2 receptor [4]) [nM] | IC50 (Vasopressin V2 receptor [5]) [nM] | Urine volume (Rattus norvegicus [1]) [ml 4hr-1] | ED50 (Rattus norvegicus [6]) [mg/kg] | Urine volume (Rattus norvegicus [7]) [ml 4hr-1]
CN1CCN(C(=O)CCCOc2cc(C(=O)N3CCCCc4sccc43)ccc2NC(=O)c2ccccc2-c2ccccc2)CC1 | 20 | 10 | 6 | 1 | 17.6 | 0.03 | 
O=C(Nc1ccc(C(=O)N2CCCCc3sccc32)cc1OCCCC(=O)N1CCC(N2CCCCC2)CC1)c1ccccc1-c1ccccc1 | 20 | 10 | 30 | 20 | 8 | 0.03 | 
CN(C)C1CCN(C(=O)CCCOc2cc(C(=O)N3CCCCc4sccc43)ccc2NC(=O)c2ccccc2-c2ccccc2)CC1 | 6 | 3 | 20 | 3 | 22 | 0.005 | 
CN1CCCN(C(=O)CCCOc2cc(C(=O)N3CCCCc4sccc43)ccc2NC(=O)c2ccccc2-c2ccccc2)CC1 | 20 | 50 | 10 | 3 | 19.1 | 0.008 | 
CN(C)C1CCN(C(=O)COc2cc(C(=O)N3CCCCc4sccc43)ccc2NC(=O)c2ccccc2-c2ccccc2)CC1 | 20 | 50 | 8 | 4 | 15 | 0.02 | 
CN(C)CCN(C)CCCCOc1cc(C(=O)N2CCCCc3sccc32)ccc1NC(=O)c1ccccc1-c1ccccc1 | 20 | 5 | 80 | 8 | 10.2 | 0.02 | 
COc1cc(C(=O)N2CCCC(N(C)C)c3sccc32)ccc1NC(=O)c1ccccc1-c1ccccc1 (stereo not given) | 2000 | 3000 | 20 | 10 | 9.3 | > 0.3 | 12
CCN(CC)C1CCN(C(=O)CCCOc2cc(C(=O)N3CCCCc4sccc43)ccc2NC(=O)c2ccccc2-c2ccccc2)CC1 | 4 | 4 | 9 | 6 | 18 | 0.01 | 

The next lines start with results.

IC50 (Vasopressin V1 receptor [2]) [nM] | IC50 (Vasopressin V1 receptor [3]) [nM] | IC50 (Vasopressin V2 receptor [4]) [nM] | IC50 (Vasopressin V2 receptor [5]) [nM] | Compound | Urine volume (Rattus norvegicus [1]) [ml 4hr-1] | ED50 (Rattus norvegicus [6]) [mg/kg] | Urine volume (Rattus norvegicus [7]) [ml 4hr-1]
3 | 5 | 1 | 7 | CN1CCN(CCCCOc2cc(C(=O)N3CCCCc4sccc43)ccc2NC(=O)c2ccccc2-c2ccccc2)CC1 | 16.9 | < 0.01 | 
300 | 400 | 80 | 20 | CN(C)CCN1CCCN(C(=O)c2ccc(NC(=O)c3ccccc3-c3ccccc3)cc2)c2ccsc21 | 6.7 | 0.31 | 
> 10000 | > 10000 | > 10000 | 100 | CN1CCCN(CC(=O)N2CCCN(C(=O)c3ccc(NC(=O)c4ccccc4-c4ccccc4)cc3)c3ccsc32)CC1 |  |  | 
500 | 400 | 80 | 70 | O=C(Nc1ccc(C(=O)N2CCCN(Cc3ccccc3)c3sccc32)cc1)c1ccccc1-c1ccccc1 |  | > 0.3 | 
2 | < 1 | 2 | < 1 | CN1CCCN(CCCOc2cc(C(=O)N3CCCCc4sccc43)ccc2NC(=O)c2ccccc2-c2ccccc2)CC1 | 18.3 | 0.03 | 
500 | 700 | 60 | 30 | O=C(Nc1ccc(C(=O)N2CCCN(Cc3cccnc3)c3sccc32)cc1)c1ccccc1-c1ccccc1 | 1.2 | 0.14 | 
200 | 800 | 200 | 10 | O=C(Nc1ccc(C(=O)N2CCCN(CCN3CCCC3)c3sccc32)cc1)c1ccccc1-c1ccccc1 | 6.3 | > 0.3 | 
200 | 60 | < 10 | < 10 | O=C(Nc1ccc(C(=O)N2CCCCc3sccc32)cc1O)c1ccccc1-c1ccccc1 | 2.3 | 0.04 | 
200 | 1000 | 50 | 10 | CN1CCN(CCN2CCCN(C(=O)c3ccc(NC(=O)c4ccccc4-c4ccccc4)cc3)c3ccsc32)CC1 | 7.4 | > 0.3 | 
